Measured values reported in ChEMBL document CHEMBL4138258 (ACS Med Chem Lett, 2017).

Legend:
[1] = target: T1, Cannabinoid receptor 2 (Homo sapiens, UniProt P34972); assay: Agonist activity at recombinant human CB2 receptor expressed in HEK293 cells assessed as increase in beta arrestin recruitment measured after 2 to 3 hrs by PathHunter assay; type: functional, cell-based
[2] = target: T1, Cannabinoid receptor 2; assay: Agonist activity at recombinant human CB2 receptor expressed in HEK293 cells assessed as increase in beta arrestin recruitment measured after 2 to 3 hrs by PathHunter assay relative to CP55940; type: functional, cell-based
[3] = target: T2, Cannabinoid receptor 2 (Rattus norvegicus) (UniProt Q9QZN9); assay: Agonist activity at recombinant rat CB2 receptor expressed in HEK293 cells assessed as increase in beta arrestin recruitment measured after 2 to 3 hrs by PathHunter assay relative to CP55940; type: functional, cell-based
T2 sequence (whole entry): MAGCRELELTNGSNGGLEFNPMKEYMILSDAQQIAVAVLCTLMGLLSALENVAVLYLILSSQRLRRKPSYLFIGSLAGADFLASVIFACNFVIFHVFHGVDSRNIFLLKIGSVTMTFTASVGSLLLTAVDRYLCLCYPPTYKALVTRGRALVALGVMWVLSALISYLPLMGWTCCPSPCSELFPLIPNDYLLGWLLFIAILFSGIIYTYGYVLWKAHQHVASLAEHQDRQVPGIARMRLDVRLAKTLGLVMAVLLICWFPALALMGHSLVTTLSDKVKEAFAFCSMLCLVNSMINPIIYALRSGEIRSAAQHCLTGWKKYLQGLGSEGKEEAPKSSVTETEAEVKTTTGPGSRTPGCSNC
How it was run: (§1)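 Beta-arrestin recruitment EC50 is the mean of three or more independent experiments (logSD < 0.4). Intrinsic activity (Emax) is expressed relative to CP-55,940 set at 100.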

[4] = target: T3, Cannabinoid receptor 1 (Homo sapiens, UniProt P21554); assay: Agonist activity at recombinant human CB1 receptor expressed in HEK293 cells assessed as increase in beta arrestin recruitment measured after 2 to 3 hrs by PathHunter assay; type: functional, cell-based
[5] = target: Cannabinoid receptor 1 (Rattus norvegicus, UniProt P20272); assay: Agonist activity at recombinant rat CB1 receptor expressed in HEK293 cells assessed as increase in beta arrestin recruitment measured after 2 to 3 hrs by PathHunter assay; type: functional, cell-based
[6] = Half life in human liver microsomes; type: ADME, microsome
[7] = target: T4, Cannabinoid receptor 2 (Rattus norvegicus, UniProt Q9QZN9); assay: Agonist activity at recombinant rat CB2 receptor expressed in HEK293 cells assessed as increase in beta arrestin recruitment measured after 2 to 3 hrs by PathHunter assay; type: functional, cell-based
T4 sequence (Q9QZN9 whole entry): T2 sequence (whole entry)

[8] = Half life in rat liver microsomes; type: ADME, microsome
[9] = Half life in mouse liver microsomes; type: ADME, microsome
[10] = target: T3, Cannabinoid receptor 1; assay: Agonist activity at recombinant human CB1 receptor expressed in HEK293 cells assessed as increase in beta arrestin recruitment measured after 2 to 3 hrs by PathHunter assay relative to CP55940; type: functional, cell-based; how it was run: as §1
[11] = target: Cannabinoid receptor 1 (Rattus norvegicus) (UniProt P20272); assay: Agonist activity at recombinant rat CB1 receptor expressed in HEK293 cells assessed as increase in beta arrestin recruitment measured after 2 to 3 hrs by PathHunter assay relative to CP55940; type: functional, cell-based; how it was run: as §1
[12] = Ratio of drug level in brain to plasma in Sprague-Dawley rat at 3 mg/kg, po measured after 2 hrs; type: ADME, organism-based; conditions: brain and plasma, read-out: BPR
[13] = tested on: Rattus norvegicus; assay: Toxicity in Sprague-Dawley rat assessed as decrease in core body temperature at 0.3 mg/kg, po measured after 60 mins by rectal probe method; type: organism-based; conditions: in vivo, 1 h
[14] = tested on: Rattus norvegicus; assay: Toxicity in Sprague-Dawley rat assessed as effect on locomotor activity up to 100 mg/kg, po; type: organism-based; conditions: in vivo
[15] = tested on: Rattus norvegicus; assay: Toxicity in Sprague-Dawley rat assessed as change in body temperature up to 100 mg/kg, po; type: organism-based; conditions: in vivo
[16] = target: T2, Cannabinoid receptor 2 (Rattus norvegicus); assay: Induction of recombinant HA-tagged rat CB2 receptor internalization expressed in CHOK1 cells at 10 uM measured after 1 hr by time-resolved flow cytometry relative to CP55940; type: functional, cell-based

T1 sequence (P34972 whole entry): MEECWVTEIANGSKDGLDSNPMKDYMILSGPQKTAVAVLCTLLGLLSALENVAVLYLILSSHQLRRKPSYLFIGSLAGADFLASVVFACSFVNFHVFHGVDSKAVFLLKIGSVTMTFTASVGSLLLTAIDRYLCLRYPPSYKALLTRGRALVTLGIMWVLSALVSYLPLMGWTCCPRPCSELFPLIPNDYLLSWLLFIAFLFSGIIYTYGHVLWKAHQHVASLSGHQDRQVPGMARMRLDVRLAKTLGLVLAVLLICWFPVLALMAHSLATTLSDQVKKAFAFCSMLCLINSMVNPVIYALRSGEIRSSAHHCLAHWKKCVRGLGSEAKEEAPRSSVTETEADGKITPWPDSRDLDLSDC
T3 sequence (P21554 whole entry): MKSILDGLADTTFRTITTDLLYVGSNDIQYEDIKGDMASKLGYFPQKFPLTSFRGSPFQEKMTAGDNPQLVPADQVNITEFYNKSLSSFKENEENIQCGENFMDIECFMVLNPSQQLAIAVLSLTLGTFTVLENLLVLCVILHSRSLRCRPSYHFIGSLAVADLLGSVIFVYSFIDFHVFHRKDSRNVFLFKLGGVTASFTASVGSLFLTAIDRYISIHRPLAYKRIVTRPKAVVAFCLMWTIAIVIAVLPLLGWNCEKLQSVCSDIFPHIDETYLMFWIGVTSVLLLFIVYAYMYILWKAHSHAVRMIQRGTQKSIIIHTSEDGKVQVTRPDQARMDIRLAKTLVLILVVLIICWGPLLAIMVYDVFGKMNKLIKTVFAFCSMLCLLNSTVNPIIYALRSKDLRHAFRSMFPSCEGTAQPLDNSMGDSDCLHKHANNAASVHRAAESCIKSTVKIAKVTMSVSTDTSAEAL
Chain of Cannabinoid receptor 1 (Rattus norvegicus, UniProt P20272) (P20272 whole entry): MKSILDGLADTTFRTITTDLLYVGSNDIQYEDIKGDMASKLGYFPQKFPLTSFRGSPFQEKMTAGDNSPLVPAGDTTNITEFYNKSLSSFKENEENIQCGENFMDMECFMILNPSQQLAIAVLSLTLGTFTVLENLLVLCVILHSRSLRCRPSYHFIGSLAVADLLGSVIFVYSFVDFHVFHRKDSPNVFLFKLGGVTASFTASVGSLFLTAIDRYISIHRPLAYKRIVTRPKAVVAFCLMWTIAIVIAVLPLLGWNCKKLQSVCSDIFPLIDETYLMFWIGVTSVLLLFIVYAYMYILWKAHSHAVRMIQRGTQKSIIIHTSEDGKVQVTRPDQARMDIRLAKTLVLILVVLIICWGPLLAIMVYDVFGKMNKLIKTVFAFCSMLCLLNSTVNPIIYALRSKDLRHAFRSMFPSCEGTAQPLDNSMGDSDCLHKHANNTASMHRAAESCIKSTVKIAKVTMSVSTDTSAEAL
Chain of Cannabinoid receptor 1 (Rattus norvegicus) (P20272 whole entry): as above

Row | Compound | EC50 [1] [nM] | Emax [2] [%] | Emax [3] [%] | EC50 [4] [nM] | EC50 [5] [nM] | half-life [6] [h] | EC50 [7] [nM] | half-life [8] [h] | half-life [9] [h] | Emax [10] [%] | Emax [11] [%] | Kp at 2 h [12] | Activity [13] | Activity [14] | Activity [15] | Activity [16] [%]
1 | O=C(N[C@@H](CO)C(F)(F)F)c1nn(-c2c[n+]([O-])ccn2)c2c1C[C@@H]1C[C@H]21 | 17.2 | 119 | 107 | > 10000 | > 10000 | > 1 | 35 | > 1 | – | – | – | – | – | – | – | –
2 | CC(C)(CO)NC(=O)c1nn(-c2cnccn2)c2c1C[C@H]1C[C@@H]21 | – | – | 85 | – | – | > 1 | – | > 1 | > 1 | – | – | – | – | – | – | –
3 | CC(C)[C@@H](CF)NC(=O)c1nn(-c2c[n+]([O-])ccn2)c2c1C[C@@H]1C[C@H]21 | 3.8 | 98 | 87 | 6100 | 2700 | > 1 | 6.4 | > 1 | – | 96 | 74 | – | – | – | – | –
4 | CC(C)(C)[C@@H](CO)NC(=O)c1nn(-c2cnccn2)c2c1C[C@@H]1C[C@H]21 | 59 | 107 | 95 | > 10000 | > 10000 | > 1 | 53 | > 1 | 0.4 | – | – | 0.1 | – | – | – | –
5 | O=C(NC1(C(F)(F)F)CC1)c1nn(-c2c[n+]([O-])ccn2)c2c1C[C@@H]1C[C@H]21 | – | – | 103 | > 10000 | > 10000 | > 1 | 14.5 | > 1 | – | – | – | – | – | – | – | –
6 | O=C(N[C@H](CO)c1ccccc1)c1nn(-c2c[n+]([O-])ccn2)c2c1C[C@@H]1C[C@H]21 | – | 96 | 72 | > 10000 | > 10000 | > 1 | 60 | > 1 | – | – | – | – | – | – | – | –
7 | CC1(NC(=O)c2nn(-c3c[n+]([O-])ccn3)c3c2C[C@@H]2C[C@H]32)CC1 | 91 | 102 | 81 | > 10000 | > 10000 | – | 290 | – | – | – | – | – | – | – | – | –
8 | CCCCCCC(C)(C)c1ccc([C@@H]2C[C@H](O)CC[C@H]2CCCO)c(O)c1 [CP-55940] | – | – | – | – | – | – | – | – | – | – | – | – | Toxic | – | – | –
9 | CC(C)(C)[C@H](CO)NC(=O)c1nn(-c2cnccn2)c2c1C[C@@H]1C[C@H]21 | 560 | 78 | – | > 10000 | – | – | – | – | – | – | – | – | – | – | – | –
10 | CC(C)(NC(=O)c1nn(-c2c[n+]([O-])ccn2)c2c1C[C@@H]1C[C@H]21)C(F)(F)F | 2.3 | 108 | 98 | > 10000 | > 10000 | > 1 | 6.3 | > 1 | – | – | – | 0.83 | – | Non-Toxic | Non-Toxic | –
11 | CC(C)(CO)NC(=O)c1nn(-c2ccc(F)cc2F)c2c1C[C@H]1C[C@@H]21 | – | – | 46 | – | – | – | – | – | – | – | – | – | – | – | – | 68
12 | CC(C)(C)[C@@H](CO)NC(=O)c1nn(-c2cnccn2)c2c1C[C@H]1C[C@@H]21 | 26 | 104 | 78 | > 10000 | > 10000 | > 1 | 21 | 0.633 | 0.15 | – | – | – | – | – | – | –
13 | CC(C)(C)[C@@H](CF)NC(=O)c1nn(-c2c[n+]([O-])ccn2)c2c1C[C@@H]1C[C@H]21 | 1.2 | 107 | 97 | 1100 | 840 | > 1 | 1.5 | > 1 | – | 105 | 107 | – | – | – | – | –
14 | O=C(NC1(C(F)(F)F)CCC1)c1nn(-c2c[n+]([O-])ccn2)c2c1C[C@@H]1C[C@H]21 | 1.2 | 115 | 106 | > 10000 | > 10000 | > 1 | 1.6 | > 1 | – | – | – | – | – | – | – | –
15 | CC(C)[C@@H](CO)NC(=O)c1nn(-c2c[n+]([O-])ccn2)c2c1C[C@@H]1C[C@H]21 | 46 | 103 | 88 | > 10000 | > 10000 | > 1 | 55 | > 1 | – | – | – | – | – | – | – | –
16 | O=C(NC1(CO)CCCC1)c1nn(-c2c[n+]([O-])ccn2)c2c1C[C@@H]1C[C@H]21 | 5.6 | 112 | 106 | > 10000 | > 10000 | > 1 | 6.8 | > 1 | – | – | – | – | – | – | – | –
17 | O=C(N[C@H](CO)C(F)(F)F)c1nn(-c2c[n+]([O-])ccn2)c2c1C[C@@H]1C[C@H]21 | 280 | 98 | 85 | > 10000 | > 10000 | > 1 | 530 | > 1 | – | – | – | – | – | – | – | –
